This note sets out measurements from the EternaBench riboswitch data.

This data set has as its system MS2 coat protein. Description: apparent Kd, MS2 coat protein; higher = weaker binding; RNA-MaP array; FMN 200 µM where present. In a few lines: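 Stalled E. coli RNA polymerase transcribed the designs on Illumina sequencing-chip clusters. SNAP-549-labelled MS2 coat protein was titrated from 0.7 or 1.5 nM, doubling to 3 µM, without and then with constant ligand, in 100 mM Tris-HCl pH 7.5, 80 mM KCl, 4 mM MgCl2, BSA, DTT, yeast tRNA and Tween-20. Per-cluster binding curves were fitted to green signal normalised to red-channel RNA signal and control-cluster median Fmax. The apparent Kd is the median of the filtered fits.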

Setting [1] is: designed as: ON switch for flavin mononucleotide, no ligand.
Where [2] appears, read: ligand present: flavin mononucleotide, designed as: ON switch for flavin mononucleotide.
[3] abbreviates: designed as: OFF switch for flavin mononucleotide, no ligand.
Setting [4] is: ligand present: flavin mononucleotide, designed as: OFF switch for flavin mononucleotide.

Consider “AGAGAGAGCACAGGAUAUCCGCGCACAUGUAGCGGAGAAGGGUGACCUUUUUGCACAUGAGGAUCACCCAUGUCCAGCACCACA”, for which the apparent Kd – broadly, the concentration giving half-maximal binding under the conditions of the assay – reads like this: under setting [1], 39.7 nM; under setting [2], 21.7 nM.
Turning to “AUUACCAGAGGAUAUGCGAGGGUGUACCUCCCACAGCGAAAACAUGAGGAUCACCCAUGUAGAAGGCUGAACAU”, the “apparent Kd” value under setting [3] is 56.7 nM and the “apparent Kd” value under setting [4] amounted to 46.3 nM.
In the case of “CGACAGUCAGGAUAUGCAAAAAAAAAAAAAAAAAAAAAAAAGCAGAAGGGACAUGAGGAUCACCCAUGUCGUCG”, the “apparent Kd” value by setting is: under setting [3], 59.5 nM; under setting [4], 45.2 nM.
Taken in the same sequence, the figures for “GGUGCCAUGUAGAAGGCAGAUCUGAUUCAGAUCUGAGGAUAUACAUGAGGAUCACCCAUGUAAAUGCACCGCACGAGAGUGCAA” were 33.1 nM and 149 nM.
For “UUGAAAUUGUAAGGAUAUACUCUGUGAUGAAGAGUAGAAGGUACUUACAUGAGGAUCACCCAUGUUUAACGAGAUACUAAUCGU”, the “apparent Kd” value was determined as 32 nM under setting [1] and 16.6 nM under setting [2].
For “UUAUACGUUGAGGAUAUGCGAAUUAGUAUAGUUGCAGAAGGCGAUACAUGAGGAUCACCCAUGUUUAUGGGCAU”, the “apparent Kd” value came out at 194 nM under setting [3] and 341 nM under setting [4].
Turning to “AAUUUACAGCUAGGAUAUACAUGAGGAUCACCCAUGUAAUCAUAUGAUGUUAUCAUUGUAUGAGUGUAGAAGGAGCAAAUAAGA”, the “apparent Kd” value was found to be 7.72 nM under setting [3] and 6.34 nM under setting [4].
Consider “CUAAGACGAUGUCACGUUGUCGGGACAGAAGGCACGUACAUGAGGAUCACCCAUGUAAAACACAGUGAGGAUAUGUACCUGCGA”, for which the “apparent Kd” value was 30.8 nM under setting [1] and 8.1 nM under setting [2].
For the sequence “AUCCUGCGAGGAUAUACAUAAUUUUUUUCGUUUUGACUCGAACAUGAGGAUCACCCAUGUAGAAGGUGCUACAC”, the “apparent Kd” value turned out to be 33.7 nM under setting [3] and 30.1 nM under setting [4].
Take “GUAGCUACUAUUAUACAUGAGGAUCACCCAUGUUACAUGGGUAAGGAUAUUGAAGUUAUUAUUAUCAAGAAGGUACUAUGCUAC”: the “apparent Kd” value under setting [1] was found to be 570 nM and the “apparent Kd” value under setting [2] came to 102 nM.
For “UUCAUCGAUGAAGGAUAUCUAUGUCCAACAUGAGGAUCACCCAUGUUGAGGAUUACCUAUGUGUAGGAGAAGGUCAAUAUGACU”, the “apparent Kd” value under setting [1] worked out at 7.03 nM and the “apparent Kd” value under setting [2] worked out at 6.39 nM.
Regarding “UGGUACAUCGGAGGAUAUCAUGUAAAUACAUGAGGAUCACCCAUGUCGAUGGAGACAUCGGAGAUUGAGAAGGCCGAUGUACCG”, the “apparent Kd” value under setting [1] is 166 nM and the “apparent Kd” value under setting [2] came to 8.66 nM.
On to “CUGUUCCGUGUAGGAUAUGCAUAUUCUCAUUAUGCAGAAGGACAUGAGGAUCACCCAUGUAUGUUAUUAUCAUGUGUUACAUGU”, for which the “apparent Kd” value was determined as 31.4 nM under setting [3] and 163 nM under setting [4].
Turning to “GCAUGAGACUAAGGAUAUGAUGUACCUAUAUGUGACAUGAGGAUCACCCAUGUGGUAAGUAUGAUUCAGAAGGUAGAGACAUGC”, the “apparent Kd” value under setting [1] turned out to be 33.7 nM and the “apparent Kd” value under setting [2] was found to be 21.3 nM.
Take “UAUAGACAUGAGGAUCACCCAUGUAAGGAUAUCGGUACUAAUGGUAUAAUCUACUUAGCGAGAAGGUACAAUGU”: the “apparent Kd” value runs as follows: under setting [3], 31 nM; under setting [4], 30.6 nM.
For “AUUAUGCAGCAGGAUAUCGAUCCGCAGUAUGAUCGAGAAGGGCUGACAUGAGGAUCACCCAUGUGCGUCCUAGG”, the “apparent Kd” value is, setting by setting: under setting [3], 43.6 nM; under setting [4], 155 nM.
Consider “GCUCCCGGUGUCAGGAUAUAGAGUUGGAAACGCCACUAGAAGGGACAUGAGGAUCACCCAUGUCAAGUUCGCUC”, for which the “apparent Kd” value under setting [3] is 14.8 nM and the “apparent Kd” value under setting [4] turned out to be 14.9 nM.
As for “CCUUUGAAGAUCCUAGAUUUCGACAUGAGGAUCACCCAUGUGCAGGAUAUCGUGCCAGUGAUGUGCGAGAAGGGCAGUCUCUGC”, the “apparent Kd” value under setting [3] came to 50.8 nM and the “apparent Kd” value under setting [4] came out at 55 nM.
Regarding “CAUCUCUAUGUAGGAUAUAGGACAACAACAGCACUAGAAGGACAUGAGGAUCACCCAUGUACACUACUCGCGUCAUCGUCUCGC”, the “apparent Kd” value runs as follows: under setting [3], 6.01 nM; under setting [4], 6.22 nM.
Regarding “GAUUAGUGAGGAUAUAUUUACGAUCCUCAGCUUUAUUCAGGACAUGAGGAUCACCCAUGUAGAAGGCGUUAAUC”, the “apparent Kd” value by setting is: under setting [3], 25.8 nM; under setting [4], 34.6 nM.
On to “GGGUGUGAAGGAUAUACAUGAGGAUCACCCAUGUGAGAGGAGGAGGUUGAGGAGGUUGGUAGAAGGUCAGGAGG”, for which the “apparent Kd” value was 169 nM under setting [3] and 142 nM under setting [4].
With “UUCGCACAUGAGGAUCACCCAUGUCAGGAUAUUGUGGUGGGAACAACUGGGAAACGCACGAGAAGGGACACACA”, the “apparent Kd” value under setting [3] stood at 36.2 nM and the “apparent Kd” value under setting [4] came out at 32.2 nM.
Take “GAGAUGUGAGGAUAUCUAGACCGCGGAAGAGCCGCAGUCCGAGAGAAGGCACAUGAGGAUCACCCAUGUGAUGA”: the “apparent Kd” value came to 33.4 nM under setting [3] and 61.2 nM under setting [4].
Turning to “AAUAGUGGAGGAUAUACAUGAGGAUCACCCAUGUAGAAAGGAAGUGUAUAUAUGGCGUGUAGAAGGCCAAAUAA”, the “apparent Kd” value under setting [3] was 36.4 nM and the “apparent Kd” value under setting [4] is 34.1 nM.
As for “CAUGUCCUCACAGGAUAUGCACCACUUUGUGGUGCAGAAGGGUGAAUACAUGAGGAUCACCCAUGUGGACAUGAUAUAUUUAAU”, the “apparent Kd” value under setting [1] was 1140 nM and the “apparent Kd” value under setting [2] worked out at 72.2 nM.
In the case of “UAAAUUUUGUAAGGAUAUACACGAGAUUCAAGUGUAGAAGGUACUUACAUGAGGAUCACCCAUGUAUACAUGGAUACUAGAUAU”, the “apparent Kd” value reads like this: under setting [1], 209 nM; under setting [2], 103 nM.
Consider “GUAUUUAUAUAAGGAUAUAAGUCUAGGACAUGAGGAUCACCCAUGUGUGUCUUAGAAGGUAUAUAGGUAAUACUGUUACAGUAA”, for which the “apparent Kd” value by setting is: under setting [1], 86.1 nM; under setting [2], 23.6 nM.
Regarding “AUUAUUUUCGAAGGAUAUGGAUACAUGAGGAUCACCCAUGUAUAAAAUGUGAUCAAUUAUAUGAUCCAGAAGGUCGUUGUUUAU”, the “apparent Kd” value reads like this: under setting [3], 80.8 nM; under setting [4], 257 nM.
Turning to “AGGAAACAUGAGGAUCACCCAUGUAAAAAAGUGGGAGGAUAUACUAGAAGAAACAAAAUAGUAGAAGGCCUAAAAA”, the “apparent Kd” value under setting [1] was found to be 47.3 nM and the “apparent Kd” value under setting [2] was determined as 24.9 nM.
Consider “AUAAUUUUAUUUUUCCCAAGAAUCAGAAGGCAUUACAUGAGGAUCACCCAUGUUUUGGAUAGUAAUGAGGAUAUGAUAUGGUUA”, for which the “apparent Kd” value is 10.2 nM under setting [3] and 23.5 nM under setting [4].
Consider “UUGAAUUUAAACAUGAGGAUCACCCAUGUGUCAUAGUUGAUAUAGGAUAUGCUUAUACUUUGAAAGCAGAAGGAUGACGAUACU”, for which the “apparent Kd” value worked out at 26.3 nM under setting [1] and 11.9 nM under setting [2].
Taken in the same sequence, the figures for “ACAUGAGGAUCACCCAUGUAGAAUGAAGAAGGUGGAUACUUGUGACUCACCCAUGUACAUAGGACUAAGGAUAUUCUAAUAAUU” were 25.1 nM and 23 nM.
Regarding “CAAAGGUGAGGAUAUGCAUAACUAUGACGAAAGUCAUAAACACAUGAGGAUCACCCAUGUAGAAGGCACCACAA”, the “apparent Kd” value worked out at 23.9 nM under setting [3] and 18.3 nM under setting [4].
Consider “GACACCGUGUAGAAGGACCAGUGCGCUACUAUGGUAGGAUAUACAUGAGGAUCACCCAUGUGACGGCUUUCGGUGGGAGCAGUG”, for which the “apparent Kd” value runs as follows: under setting [3], 10.9 nM; under setting [4], 19.8 nM.
As for “UGAUAGGACAGAGGAUAUACGUGCUGGAGAUACUAGCAAAGUAUCUUGACAUGAGGAUCACCCAUGUAGAAGGCUGUCCUAUCU”, the “apparent Kd” value reads like this: under setting [3], 16.9 nM; under setting [4], 89.2 nM.
For “CCGGAAACGGGUAGCCUGACAUGAGGAUCACCCAUGUGAUCCUAGGAUAUGGAUCCUAAUUGGAUCCAGAAGGAGGUUGGCUAC”, the “apparent Kd” value reads like this: under setting [1], 1280 nM; under setting [2], 368 nM.
Regarding “CGCAUAUAUGUAAGGAUAUCUGCUUCGCAGAGGCAAGAGAAGGUACAUGAGGAUCACCCAUGUAUUUAAGGCGG”, the “apparent Kd” value runs as follows: under setting [3], 22.6 nM; under setting [4], 25.6 nM.
For the sequence “CCUCUACAUGAGGAUCACCCAUGUGAGGAUAUCUCGGAGCAGCCUAUUAAGGCGCUCCAGAGAAGGCACGUGUA”, the “apparent Kd” value was 19.3 nM under setting [3] and 28.3 nM under setting [4].
In the case of “GUGUACGGAGGAUAUGUAUGGGCAGGCUGACCUGCAGCUUCACAUGAGGAUCACCCAUGUAGAAGGCUGUGCAC”, the “apparent Kd” value reads like this: under setting [3], 12.1 nM; under setting [4], 24.2 nM.
Taken in the same sequence, the figures for “UUGUACAUAGGAUAUAGUUGUUUGUACAUGAGGAUCACCCAUGUUAUGUAUGUUUUGCUUCUAGAAGGAUGUUGUU” were 33.2 nM and 24.4 nM.
In the case of “UGUCGGAGCAGAGGAUAUACAUGAGGAUCACCCAUGUAAAUGGAAUAAGCCUGGAAACAGGCAAUGUAGAAGGCUGCUCCGACA”, the “apparent Kd” value reads like this: under setting [3], 69 nM; under setting [4], 628 nM.
In the case of “UAUAUUAUUAUAGGAUAUGGAUAUGAUGCAUAUCCAGAAGGGUGAUUAUAAUAUUUUCUGUACAUGAGGAUCACCCAUGUUUAU”, the “apparent Kd” value turned out to be 141 nM under setting [1] and 41.6 nM under setting [2].
For the sequence “AAGAAGUCAGGAUAUGCAUGGCGGGACUUGCGUCGUGGCGUGCAGAAGGGACAUGAGGAUCACCCAUGUAAAGG”, the “apparent Kd” value was 151 nM under setting [3] and 180 nM under setting [4].
As to “ACAUGGAAGCAGGAUAUGCUUGUAUAAUUGUUUGCAGAAGGGCUAACAUGAGGAUCACCCAUGUAAGAGGUCUA”, the “apparent Kd” value reads like this: under setting [3], 16.2 nM; under setting [4], 25.8 nM.
Turning to “AAAAUCAAUGCAGGAUAUACAUGAGGAUCACCCAUGUAGGUUGACCCUAAUACGGGCGAUUUGCAGUAGAAGGGCAAGAAGAAA”, the “apparent Kd” value under setting [3] was found to be 50.7 nM and the “apparent Kd” value under setting [4] was found to be 63.4 nM.
Taken in the same sequence, the figures for “GGGAAGGGCGGAGGAUAUCGACAUGAGGAUCACCCAUGUAUCACCCAUGUAUGAGAAGGUUGGAAGGAUUAAAACGUGAGGGUC” were 57.6 nM and 44.3 nM.
For the sequence “CUCAAACAUGAGGAUCACCCAUGUCAGGAUAUGAUACUAUGUACUUCGGUACAUAGUAUCAGAAGGGAUAUGAA”, the “apparent Kd” value was 87.6 nM under setting [3] and 111 nM under setting [4].
For “AGACCCAUGACAUGAGAUGACAUGAGGAUCACCCAUGUUUACGAGGAUAUGUUGAUGAAACAUCAACAGAAGGUGUAAUGGGCU”, the “apparent Kd” value is, setting by setting: under setting [3], 21.2 nM; under setting [4], 28.9 nM.
